Columns and labels:
[1] = biological target: Opioid receptors; mu/kappa/delta (Homo sapiens) (UniProt P41145+P41143+P35372); test: Binding affinity to opiod receptor (unknown origin) receptor at 10 uM relative to control; type: protein assay
How it was run: (§1)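 Broad radioligand-binding and enzyme screening panel covering 42 targets (biogenic amine and neuropeptide receptors, ion channels, neurotransmitter transporters, acetylcholinesterase). Single test concentration of 10 μM. Results expressed as binding relative to control, with a hit defined as >50% of control.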

[2] = biological target: Ribosomal protein S6 kinase alpha-2 (Homo sapiens) (UniProt Q15349); test: Inhibition of recombinant full length GST-tagged human RSK3 expressed in insect cells at 1 uM by FRET assay relative to control
How it was run: (§2)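 Single-concentration screen at 1 μM in Life Technologies SelectScreen, across a 220-kinase panel. Z′-LYTE format measures phosphorylation of a labeled peptide by FRET. Results are reported as percent inhibition.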

[3] = biological target: Interleukin-1 receptor-associated kinase 4 (Homo sapiens) (UniProt Q9NWZ3); test: Inhibition of recombinant full length His-tagged human IRAK4 expressed in baculovirus expression system at 1 uM by FRET relative to control
Chain of Interleukin-1 receptor-associated kinase 4 (Homo sapiens) (Q9NWZ3 whole entry): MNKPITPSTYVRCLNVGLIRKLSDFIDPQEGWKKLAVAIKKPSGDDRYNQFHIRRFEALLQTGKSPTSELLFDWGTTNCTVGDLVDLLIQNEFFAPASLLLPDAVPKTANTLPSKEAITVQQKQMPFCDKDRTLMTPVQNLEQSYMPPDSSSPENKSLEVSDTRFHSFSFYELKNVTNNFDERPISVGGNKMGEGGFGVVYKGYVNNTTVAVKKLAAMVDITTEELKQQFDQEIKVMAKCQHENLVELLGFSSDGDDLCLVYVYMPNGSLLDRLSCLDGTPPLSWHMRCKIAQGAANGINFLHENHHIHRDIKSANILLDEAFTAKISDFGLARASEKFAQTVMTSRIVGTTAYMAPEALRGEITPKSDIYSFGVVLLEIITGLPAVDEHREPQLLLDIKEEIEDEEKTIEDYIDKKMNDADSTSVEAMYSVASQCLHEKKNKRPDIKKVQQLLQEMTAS

[4] = biological target: Mitogen-activated protein kinase kinase kinase 10 (Homo sapiens, UniProt Q02779); test: Inhibition of recombinant human full length GST-tagged MLK2 expressed in baculovirus at 1 uM by FRET assay relative to control
[5] = biological target: Dual specificity mitogen-activated protein kinase kinase 1 (Homo sapiens) (UniProt Q02750); test: Inhibition of recombinant full length His-tagged human MEK1 expressed in baculovirus expression system at 1 uM by FRET assay relative to control
[6] = biological target: Phosphorylase b kinase gamma catalytic chain, skeletal muscle/heart isoform (Homo sapiens) (UniProt Q16816); test: Inhibition of recombinant full length GST-tagged human PHKgamma1 expressed in baculovirus expression system at 1 uM by FRET assay relative to control; how it was run: as §2
[7] = biological target: Histamine H2 receptor (Homo sapiens) (UniProt P25021); test: Binding affinity to recombinant human H2 receptor at 10 uM relative to control; how it was run: as §1
[8] = biological target: Glycogen synthase kinase-3 alpha (Homo sapiens) (UniProt P49840); test: Inhibition of GSK3alpha (unknown origin) at 1 uM by FRET relative to control
Chain of Glycogen synthase kinase-3 alpha (Homo sapiens) (P49840 2-483 limits assumed): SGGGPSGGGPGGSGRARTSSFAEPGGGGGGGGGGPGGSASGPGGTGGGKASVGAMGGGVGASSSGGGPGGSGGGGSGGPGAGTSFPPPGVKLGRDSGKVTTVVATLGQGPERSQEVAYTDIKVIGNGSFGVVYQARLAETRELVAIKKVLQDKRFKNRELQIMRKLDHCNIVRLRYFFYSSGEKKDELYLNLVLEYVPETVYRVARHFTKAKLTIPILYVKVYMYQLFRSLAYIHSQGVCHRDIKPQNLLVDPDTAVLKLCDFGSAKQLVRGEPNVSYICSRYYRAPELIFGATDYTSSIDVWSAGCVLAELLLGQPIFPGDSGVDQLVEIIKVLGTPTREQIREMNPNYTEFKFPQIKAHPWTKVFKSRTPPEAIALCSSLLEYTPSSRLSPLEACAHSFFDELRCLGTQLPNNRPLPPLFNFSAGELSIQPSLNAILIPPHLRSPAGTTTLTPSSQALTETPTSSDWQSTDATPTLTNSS

Homo sapiens [9] = organism: Homo sapiens; test: Binding affinity to PDE rolipram binding site (unknown origin) receptor at 10 uM relative to control; how it was run: as §1
[10] = biological target: Leucine-rich repeat serine/threonine-protein kinase 2 (Homo sapiens) (UniProt Q5S007); test: Inhibition of recombinant GST-tagged human LRRK2 catalytic domain (970 to 2527 residues) expressed in baculovirus expression system at 1 uM by FRET assay relative to control
How it was run: (§3)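 Single-point screen at 1 μM compound in a 220-kinase panel run by Life Technologies (SelectScreen). Z′-LYTE format: phosphorylation of a labeled peptide substrate read by FRET. Values are reported as percent inhibition.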

Homo sapiens [11] = organism: Homo sapiens; test: Binding affinity to L-type calcium channel dihydropyridine binding site (unknown origin) receptor at 10 uM relative to control; how it was run: as §1
[12] = biological target: LIM domain kinase 1 (Homo sapiens) (UniProt P53667); test: Inhibition of recombinant His-tagged human LIMK1 catalytic domain (285 to 638 residues) expressed in baculovirus expression system at 1 uM by FRET assay relative to control; how it was run: as §3
[13] = biological target: Peroxisome proliferator-activated receptor delta (Homo sapiens) (UniProt Q03181); test: Binding affinity to recombinant human PPARdelta at 10 uM relative to control; how it was run: as §1
[14] = biological target: MAP/microtubule affinity-regulating kinase 3 (Homo sapiens) (UniProt P27448); test: Inhibition of recombinant full length GST-tagged human MARK3 expressed in baculovirus expression system at 1 uM by FRET assay relative to control; how it was run: as §2
[15] = biological target: 5-hydroxytryptamine receptor 2A (Homo sapiens) (UniProt P28223); test: Binding affinity to 5HT2A receptor (unknown origin) receptor at 10 uM relative to control; how it was run: as §1
Chain of 5-hydroxytryptamine receptor 2A (Homo sapiens) (P28223 whole entry, the tested form may be a part): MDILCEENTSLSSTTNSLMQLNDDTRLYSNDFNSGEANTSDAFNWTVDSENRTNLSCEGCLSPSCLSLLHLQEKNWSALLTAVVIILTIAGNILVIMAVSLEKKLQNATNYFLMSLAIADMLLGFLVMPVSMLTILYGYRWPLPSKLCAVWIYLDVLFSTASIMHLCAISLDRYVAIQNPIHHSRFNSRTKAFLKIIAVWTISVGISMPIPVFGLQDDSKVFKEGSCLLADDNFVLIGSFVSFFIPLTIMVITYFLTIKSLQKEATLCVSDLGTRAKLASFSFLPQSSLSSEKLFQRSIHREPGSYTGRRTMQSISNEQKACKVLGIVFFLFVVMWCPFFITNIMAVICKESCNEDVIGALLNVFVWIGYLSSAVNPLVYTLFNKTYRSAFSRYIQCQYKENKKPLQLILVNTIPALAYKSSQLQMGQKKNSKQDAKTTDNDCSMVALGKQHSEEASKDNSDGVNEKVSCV

TAK1/TAB1 (Homo sapiens) = TAK1/TAB1 (Homo sapiens) (UniProt Q15750+O43318); test: Inhibition of recombinant full length His-tagged human TAK1-TAB1 (437 to 504 residues) expressed in baculovirus expression system at 1 uM by FRET assay relative to control
[16] = biological target: Dual specificity protein kinase CLK2 (Homo sapiens) (UniProt P49760); test: Inhibition of recombinant GST-tagged human CLK2 catalytic domain(137 to 498 residues)expressed in baculovirus expression system at 1 uM by FRET assay relative to control
[17] = biological target: Substance-P receptor (Homo sapiens) (UniProt P25103); test: Binding affinity to recombinant human NK1 receptor at 10 uM relative to control; how it was run: as §1
Chain of Substance-P receptor (Homo sapiens) (P25103 whole entry): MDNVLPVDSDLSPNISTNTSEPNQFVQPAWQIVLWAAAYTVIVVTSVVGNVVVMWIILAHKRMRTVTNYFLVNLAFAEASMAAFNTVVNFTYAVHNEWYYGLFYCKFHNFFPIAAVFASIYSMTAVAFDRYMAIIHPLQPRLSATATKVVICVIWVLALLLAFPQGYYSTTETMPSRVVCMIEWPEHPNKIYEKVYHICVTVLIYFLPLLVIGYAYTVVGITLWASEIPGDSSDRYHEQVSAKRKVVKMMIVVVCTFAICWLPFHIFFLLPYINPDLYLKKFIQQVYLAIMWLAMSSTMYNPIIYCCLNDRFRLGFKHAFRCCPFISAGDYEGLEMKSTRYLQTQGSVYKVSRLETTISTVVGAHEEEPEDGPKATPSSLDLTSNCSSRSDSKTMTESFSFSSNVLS

[18] = biological target: Focal adhesion kinase 1 (Homo sapiens) (UniProt Q05397); test: Inhibition of recombinant full length GST-tagged human FAK expressed in baculovirus expression system at 1 uM by FRET assay relative to control; how it was run: as §2
Chain of Focal adhesion kinase 1 (Homo sapiens) (Q05397 2-1052 limits assumed): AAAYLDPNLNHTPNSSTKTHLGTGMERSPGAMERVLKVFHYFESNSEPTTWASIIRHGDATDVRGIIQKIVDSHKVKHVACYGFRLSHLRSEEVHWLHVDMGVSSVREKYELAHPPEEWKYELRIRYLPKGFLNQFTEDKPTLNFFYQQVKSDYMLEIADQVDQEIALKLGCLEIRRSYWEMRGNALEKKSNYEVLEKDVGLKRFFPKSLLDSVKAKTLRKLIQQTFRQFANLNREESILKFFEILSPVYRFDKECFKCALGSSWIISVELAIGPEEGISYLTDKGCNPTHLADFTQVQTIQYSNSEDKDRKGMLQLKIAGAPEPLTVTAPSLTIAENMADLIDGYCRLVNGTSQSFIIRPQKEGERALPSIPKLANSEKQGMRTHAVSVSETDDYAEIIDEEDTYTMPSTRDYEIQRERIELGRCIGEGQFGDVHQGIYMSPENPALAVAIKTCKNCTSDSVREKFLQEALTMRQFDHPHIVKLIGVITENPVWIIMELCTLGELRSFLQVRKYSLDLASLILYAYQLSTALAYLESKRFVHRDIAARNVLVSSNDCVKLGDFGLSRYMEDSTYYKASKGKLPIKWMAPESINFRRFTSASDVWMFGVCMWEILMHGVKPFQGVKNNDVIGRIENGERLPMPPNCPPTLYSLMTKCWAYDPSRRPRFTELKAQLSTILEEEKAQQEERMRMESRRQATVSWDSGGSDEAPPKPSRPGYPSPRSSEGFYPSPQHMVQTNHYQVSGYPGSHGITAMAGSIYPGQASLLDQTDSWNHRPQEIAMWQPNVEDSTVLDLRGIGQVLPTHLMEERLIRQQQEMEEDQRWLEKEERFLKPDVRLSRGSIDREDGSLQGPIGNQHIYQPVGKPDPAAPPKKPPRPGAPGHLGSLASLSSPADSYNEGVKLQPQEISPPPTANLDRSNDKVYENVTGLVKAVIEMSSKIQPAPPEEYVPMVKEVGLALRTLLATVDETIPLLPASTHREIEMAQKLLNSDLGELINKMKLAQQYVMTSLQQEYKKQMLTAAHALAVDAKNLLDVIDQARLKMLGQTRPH

[19] = biological target: Serine/threonine-protein kinase PLK1 (Homo sapiens) (UniProt P53350); test: Inhibition of full length recombinant His-tagged human PLK1 expressed in baculovirus expression system at 1 uM by FRET assay relative to control
[20] = biological target: Serine/threonine-protein kinase Nek6 (Homo sapiens) (UniProt Q9HC98); test: Inhibition of recombinant GST-tagged human NEK6 catalytic domain expressed in baculovirus expression system at 1 uM by FRET assay relative to control; how it was run: as §3
Chain of Serine/threonine-protein kinase Nek6 (Homo sapiens) (Q9HC98 whole entry, the tested form may be a part): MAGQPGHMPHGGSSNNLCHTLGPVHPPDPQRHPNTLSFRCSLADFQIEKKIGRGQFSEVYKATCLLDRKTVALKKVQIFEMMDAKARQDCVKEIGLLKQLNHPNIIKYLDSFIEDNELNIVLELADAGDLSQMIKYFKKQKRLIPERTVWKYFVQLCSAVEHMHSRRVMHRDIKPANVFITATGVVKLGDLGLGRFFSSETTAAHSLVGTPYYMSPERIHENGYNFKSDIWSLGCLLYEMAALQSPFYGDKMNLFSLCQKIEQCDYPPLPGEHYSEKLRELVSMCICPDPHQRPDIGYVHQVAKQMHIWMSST

[21] = biological target: RAC-beta serine/threonine-protein kinase (Homo sapiens) (UniProt P31751); test: Inhibition of recombinant full length His-tagged human AKT2 expressed in baculovirus expression system at 1 uM by FRET assay relative to control
[22] = biological target: Calcium/calmodulin-dependent protein kinase type 1D (Homo sapiens) (UniProt Q8IU85); test: Inhibition of CaMK1delta (unknown origin) at 1 uM by FRET assay relative to control
[23] = biological target: Ribosomal protein S6 kinase (Homo sapiens) (UniProt P51812+Q9UBS0+O75676+Q15349+O75582+P23443+Q9UK32+Q15418); test: Inhibition of recombinant GST-tagged human p70S6K catalytic domain expressed in baculovirus expression system at 1 uM by FRET assay relative to control; how it was run: as §3
[24] = biological target: Serine/threonine-protein kinase PLK2 (Homo sapiens) (UniProt Q9NYY3); test: Inhibition of full length recombinant GST-tagged human PLK2 expressed in baculovirus expression system at 1 uM by FRET assay relative to control
Chain of Serine/threonine-protein kinase PLK2 (Homo sapiens) (Q9NYY3 whole entry, looked up): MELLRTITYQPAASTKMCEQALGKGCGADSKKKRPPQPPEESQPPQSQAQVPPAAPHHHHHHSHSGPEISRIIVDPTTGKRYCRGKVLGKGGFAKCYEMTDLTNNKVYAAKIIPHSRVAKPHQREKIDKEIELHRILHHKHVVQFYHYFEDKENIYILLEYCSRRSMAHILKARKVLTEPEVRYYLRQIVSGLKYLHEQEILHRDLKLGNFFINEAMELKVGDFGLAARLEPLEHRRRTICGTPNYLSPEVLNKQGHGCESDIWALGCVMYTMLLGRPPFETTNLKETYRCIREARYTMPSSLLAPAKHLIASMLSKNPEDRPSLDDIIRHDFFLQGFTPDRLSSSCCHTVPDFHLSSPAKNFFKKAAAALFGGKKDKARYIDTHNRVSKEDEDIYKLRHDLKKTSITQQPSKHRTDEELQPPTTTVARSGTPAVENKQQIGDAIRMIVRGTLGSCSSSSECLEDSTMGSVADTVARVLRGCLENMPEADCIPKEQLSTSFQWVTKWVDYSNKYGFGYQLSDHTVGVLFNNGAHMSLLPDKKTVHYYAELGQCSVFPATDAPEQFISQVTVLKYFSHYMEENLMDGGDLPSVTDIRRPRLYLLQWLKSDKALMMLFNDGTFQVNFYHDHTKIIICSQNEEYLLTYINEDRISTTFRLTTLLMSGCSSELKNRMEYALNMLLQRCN

[25] = biological target: Protein kinase C theta type (Homo sapiens) (UniProt Q04759); test: Inhibition of PKCtheta (unknown origin) at 1 uM by FRET assay relative to control
Chain of Protein kinase C theta type (Homo sapiens) (Q04759 whole entry, looked up): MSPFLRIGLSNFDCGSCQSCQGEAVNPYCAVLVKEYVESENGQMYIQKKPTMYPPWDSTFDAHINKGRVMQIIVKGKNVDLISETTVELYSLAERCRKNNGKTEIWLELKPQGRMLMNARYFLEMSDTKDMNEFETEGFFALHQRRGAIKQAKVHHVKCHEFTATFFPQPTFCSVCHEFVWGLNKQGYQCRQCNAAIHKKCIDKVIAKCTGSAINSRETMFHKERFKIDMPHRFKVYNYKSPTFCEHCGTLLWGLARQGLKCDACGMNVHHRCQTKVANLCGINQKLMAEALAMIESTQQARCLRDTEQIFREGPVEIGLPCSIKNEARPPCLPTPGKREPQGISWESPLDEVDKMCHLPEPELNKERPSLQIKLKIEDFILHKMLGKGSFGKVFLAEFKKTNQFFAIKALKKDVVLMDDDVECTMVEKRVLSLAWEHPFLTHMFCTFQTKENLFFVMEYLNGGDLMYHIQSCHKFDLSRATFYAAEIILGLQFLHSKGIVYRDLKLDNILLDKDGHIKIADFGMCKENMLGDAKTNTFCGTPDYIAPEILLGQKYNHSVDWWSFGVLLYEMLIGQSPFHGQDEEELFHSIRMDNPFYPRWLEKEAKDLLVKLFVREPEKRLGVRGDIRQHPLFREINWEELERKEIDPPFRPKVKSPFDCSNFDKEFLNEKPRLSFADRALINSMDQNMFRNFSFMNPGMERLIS

[26] = biological target: Adenosine receptor A2a (Homo sapiens) (UniProt P29274); test: Binding affinity to recombinant human A2A adenosine receptor at 10 uM relative to control; how it was run: as §1
Chain of Adenosine receptor A2a (Homo sapiens) (P29274 whole entry, the tested form may be a part): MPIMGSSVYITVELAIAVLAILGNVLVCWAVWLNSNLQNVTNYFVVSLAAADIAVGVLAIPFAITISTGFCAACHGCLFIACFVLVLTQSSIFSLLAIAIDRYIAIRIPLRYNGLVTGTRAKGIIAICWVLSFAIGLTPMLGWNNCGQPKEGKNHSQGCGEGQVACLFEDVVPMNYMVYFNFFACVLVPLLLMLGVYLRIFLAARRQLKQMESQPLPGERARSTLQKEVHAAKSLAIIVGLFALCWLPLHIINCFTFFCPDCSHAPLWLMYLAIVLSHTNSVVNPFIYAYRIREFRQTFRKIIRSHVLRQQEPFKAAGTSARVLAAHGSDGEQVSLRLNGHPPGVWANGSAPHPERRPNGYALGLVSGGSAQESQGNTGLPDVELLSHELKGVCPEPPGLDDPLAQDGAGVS

[27] = biological target: Cytoplasmic tyrosine-protein kinase BMX (Homo sapiens) (UniProt P51813); test: Inhibition of recombinant full length His-tagged human Bmx cytoplasmic domain expressed in Baculovirus expression system at 1 uM by FRET assay relative to control
[28] = biological target: Mitogen-activated protein kinase 8 (Homo sapiens, UniProt P45983); test: Inhibition of recombinant full length His-tagged human JNK1alpha1 expressed in baculovirus expression system by FRET assay

SMILES | Activity [1] [%] | inhibition [2] [%] | inhibition [3] [%] | inhibition [4] [%] | inhibition [5] [%] | inhibition [6] [%] | Activity [7] [%] | inhibition [8] [%] | Activity (Homo sapiens [9]) [%] | inhibition [10] [%] | Activity (Homo sapiens [11]) [%] | inhibition [12] [%] | Activity [13] [%] | inhibition [14] [%] | Activity [15] [%] | inhibition (TAK1/TAB1 (Homo sapiens)) [%] | inhibition [16] [%] | Activity [17] [%] | inhibition [18] [%] | inhibition [19] [%] | other results
CC(C)n1nc(-c2cnc(N)c(OC(F)(F)F)c2)cc1[C@H]1[C@@H]2CN(C3COC3)C[C@@H]21 | > 50 | 3.6 | -1.3 | 10.9 | 14.8 | 4 | > 50 | 7.8 | > 50 | 15.7 | > 50 | 7.7 | > 50 | 16.8 | > 50 | 35.6 | 17.6 | > 50 | 11.1 | 5 | inhibition [20]: 5.1%; inhibition [21]: 3.1%; inhibition [22]: 2.8%; inhibition [23]: 4.5%; inhibition [24]: 17.3%; inhibition [25]: 9.3%; Activity [26]: > 50%; inhibition [27]: 7.8%; IC50 [28]: > 10 µM
Nc1ncc(-c2cc([C@H]3[C@@H]4CN(C5COC5)C[C@@H]43)n(CC3CC3)n2)cc1C(F)(F)F | > 50 | 3.5 | 5.3 | 13.2 | 0 | 3 | > 50 | 0.8 | > 50 | 20.6 | > 50 | 0.3 | > 50 | 14.1 | > 50 | 42.1 | 0.3 | > 50 | 10.4 | -0.4 | inhibition [20]: 0.3%; inhibition [21]: -0.3%; inhibition [22]: 11.1%; inhibition [23]: 6.9%; inhibition [24]: 2.7%; inhibition [25]: 0.3%; Activity [26]: > 50%; inhibition [27]: 14.1%; IC50 [28]: > 10 µM

Reference: ChEMBL document CHEMBL4118097, “Selective Inhibitors of Dual Leucine Zipper Kinase (DLK, MAP3K12) with Activity in a Model of Alzheimer's Disease” (J Med Chem, 2017)
